From ChEMBL document CHEMBL4342471, “Discovery of Thieno[2,3-d]pyrimidine-Based Hydroxamic Acid Derivatives as Bromodomain-Containing Protein 4/Histone Deacetylase Dual Inhibitors Induce Autophagic Cell Death in Colorectal Carcinoma Cells” (J Med Chem, 2020)
One block for each compound: values may come before it. Calls of active or inactive are those of the source. The calls are words filed in the database; no cut-off is given here.

Tests used:
[1] = system: HCT-116; test: Effect on histone H3 expression level in human HCT116 cells measured after 24 hrs by Western blot analysis; format: functional, cell-based
[2] = system: HCT-116; test: Decrease in BRD4 expression in human HCT116 cells incubated for 24 hrs by western blot analysis; format: functional, cell-based
[3] = system: DLD-1; test: Antiproliferative activity against human DLD1 cells assessed as reduction in cell viability measured after 24 to 48 hrs by MTT assay; format: functional, cell-based
[4] = system: HCT-116; test: Antiproliferative activity against human HCT116 cells assessed as reduction in cell viability measured after 24 to 48 hrs by MTT assay; format: functional, cell-based
[5] = system: SW-620; test: Antiproliferative activity against human SW620 cells assessed as reduction in cell viability measured after 24 to 48 hrs by MTT assay; format: functional, cell-based
[6] = molecular target: T1, Bromodomain-containing protein 4 (Homo sapiens, UniProt O60885); test: Inhibition of BRD4 in human HCT116 cells assessed as induction of autophagy by measuring LC3-I cleavage to LC3-II at 2 uM measured after 24 hrs by Western blot analysis; format: cell-based
How it was run: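 HCT-116 cells were treated for 24 hours with 0.5 μM, 2.0 μM or 10 μM agents. LC3 (LC3-I to LC3-II conversion) and p62 were then detected by western blot.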

[7] = molecular target: T1, Bromodomain-containing protein 4; test: Inhibition of BRD4 in human HCT116 cells assessed as activation of IL6-JAK-STAT signaling pathway by measuring increase in CTF1 mRNA level at 2 uM after 24 hrs by RT-PCR analysis; format: cell-based
How it was run: (§1)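 HCT-116 cells were incubated for 24 hours with the test agents at 0.5, 2.0 or 10 μM. IL6, OSM, LIF and CTF1 mRNA levels were then measured.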

[8] = molecular target: T1, Bromodomain-containing protein 4; test: Inhibition of BRD4 in human HCT116 cells assessed as induction of autophagy by measuring p62 degradation at 2 uM measured after 24 hrs by Western blot analysis; format: cell-based
How it was run: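 HCT-116 cells incubated 24 h with test agent at 2.0 µM, alongside 0.5 µM and 10 µM comparator treatments; LC3 and p62 protein detected by western blot.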

[9] = molecular target: T1, Bromodomain-containing protein 4; test: Inhibition of BRD4 in human HCT116 cells assessed as activation of IL6-JAK-STAT signaling pathway by measuring increase in OSM mRNA level at 2 uM after 24 hrs by RT-PCR analysis; format: cell-based; how it was run: as §1
[10] = molecular target: T1, Bromodomain-containing protein 4; test: Inhibition of BRD4 in human HCT116 cells assessed as activation of IL6-JAK-STAT signaling pathway by measuring increase in IL6 mRNA level at 2 uM after 24 hrs by RT-PCR analysis; format: cell-based; how it was run: as §1
[11] = molecular target: T1, Bromodomain-containing protein 4; test: Inhibition of BRD4 in human HCT116 cells assessed as activation of IL6-JAK-STAT signaling pathway by measuring increase in LIF mRNA level at 2 uM after 24 hrs by RT-PCR analysis; format: cell-based; how it was run: as §1
[12] = molecular target: T1, Bromodomain-containing protein 4; test: Inhibition of GST-tagged BRD4 bromodomain (unknown origin) using biotinylated histone H4KAc peptide (1 to 21 residues) as substrate by HTRF assay
[13] = system: Mus musculus; test: Induction of autophagy in BALB/cAnNCrl mouse xenografted with human HCT116 cells assessed as increase in LC3-II level in tumor tissue at 30 mg/kg, po administered on day 1 to day 19 measured on day 19 by immunohistochemical analysis; format: functional, organism-based
How it was run: (§2)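 HCT-116 xenograft mice were dosed orally at 15 or 30 mg/kg, or 30 mg/kg for reference agents, for 19 days, with vehicle or saline controls. Tumor sections were stained for Ki-67, c-Myc, Ac-H3, BRD4, LC3-II, LIFR and p-STAT3 by immunohistochemistry, and TUNEL staining was used as the apoptosis marker.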

[14] = system: Mus musculus; test: Increase in phosphorylated STAT3 expression in tumor tissue of BALB/cAnNCrl mouse xenografted with human HCT116 cells at 30 mg/kg, po administered on day 1 to day 19 measured on day 19 by immunohistochemical analysis; format: functional, organism-based; how it was run: as §2
[15] = system: Mus musculus; test: Increase in LIFR expression in tumor tissue of BALB/cAnNCrl mouse xenografted with human HCT116 cells at 30 mg/kg, po administered on day 1 to day 19 measured on day 19 by immunohistochemical analysis; format: functional, organism-based; how it was run: as §2
[16] = molecular target: T2, Protein deacetylase HDAC6 (Homo sapiens, UniProt Q9UBN7); test: Inhibition of HDAC6 (unknown origin) using biotinylated histone H3 KAc peptide (1 to 21 residues) as substrate by HTRF assay
T2 sequence (Q9UBN7 whole entry): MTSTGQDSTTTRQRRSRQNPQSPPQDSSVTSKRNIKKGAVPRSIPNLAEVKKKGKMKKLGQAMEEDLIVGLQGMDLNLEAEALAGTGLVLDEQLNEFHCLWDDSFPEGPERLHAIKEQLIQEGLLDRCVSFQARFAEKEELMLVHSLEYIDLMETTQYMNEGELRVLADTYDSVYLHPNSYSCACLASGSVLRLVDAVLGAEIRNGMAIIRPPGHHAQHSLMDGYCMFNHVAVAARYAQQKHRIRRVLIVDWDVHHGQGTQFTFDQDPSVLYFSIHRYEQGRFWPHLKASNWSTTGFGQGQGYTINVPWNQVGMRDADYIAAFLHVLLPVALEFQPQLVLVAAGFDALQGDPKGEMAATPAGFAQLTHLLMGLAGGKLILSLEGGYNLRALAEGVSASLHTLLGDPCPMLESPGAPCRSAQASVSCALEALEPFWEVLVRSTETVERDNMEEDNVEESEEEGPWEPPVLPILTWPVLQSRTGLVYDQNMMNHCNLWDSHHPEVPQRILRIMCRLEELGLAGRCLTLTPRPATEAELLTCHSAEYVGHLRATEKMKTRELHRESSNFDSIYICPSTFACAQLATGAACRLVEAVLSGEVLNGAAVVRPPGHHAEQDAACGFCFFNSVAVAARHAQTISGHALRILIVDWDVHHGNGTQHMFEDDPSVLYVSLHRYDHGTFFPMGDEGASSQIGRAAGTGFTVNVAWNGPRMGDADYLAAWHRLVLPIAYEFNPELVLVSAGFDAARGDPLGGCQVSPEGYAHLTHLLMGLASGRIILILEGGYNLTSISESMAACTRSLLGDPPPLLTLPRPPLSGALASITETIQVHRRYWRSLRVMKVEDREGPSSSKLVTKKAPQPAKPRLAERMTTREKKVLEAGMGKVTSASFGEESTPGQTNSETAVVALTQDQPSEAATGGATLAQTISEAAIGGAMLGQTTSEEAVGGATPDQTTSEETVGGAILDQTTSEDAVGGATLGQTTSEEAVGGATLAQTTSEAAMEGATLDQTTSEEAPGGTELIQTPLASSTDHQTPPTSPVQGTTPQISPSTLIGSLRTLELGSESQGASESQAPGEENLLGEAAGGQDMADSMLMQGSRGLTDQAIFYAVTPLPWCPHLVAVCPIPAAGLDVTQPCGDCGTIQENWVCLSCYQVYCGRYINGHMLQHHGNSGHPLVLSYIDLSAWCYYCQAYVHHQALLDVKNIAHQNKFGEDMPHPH

[17] = molecular target: T3, Histone deacetylase 7 (Homo sapiens, UniProt Q8WUI4); test: Inhibition of HDAC7 (unknown origin) using biotinylated histone H3 KAc peptide (1 to 21 residues) as substrate by HTRF assay
T3 sequence (Q8WUI4 whole entry): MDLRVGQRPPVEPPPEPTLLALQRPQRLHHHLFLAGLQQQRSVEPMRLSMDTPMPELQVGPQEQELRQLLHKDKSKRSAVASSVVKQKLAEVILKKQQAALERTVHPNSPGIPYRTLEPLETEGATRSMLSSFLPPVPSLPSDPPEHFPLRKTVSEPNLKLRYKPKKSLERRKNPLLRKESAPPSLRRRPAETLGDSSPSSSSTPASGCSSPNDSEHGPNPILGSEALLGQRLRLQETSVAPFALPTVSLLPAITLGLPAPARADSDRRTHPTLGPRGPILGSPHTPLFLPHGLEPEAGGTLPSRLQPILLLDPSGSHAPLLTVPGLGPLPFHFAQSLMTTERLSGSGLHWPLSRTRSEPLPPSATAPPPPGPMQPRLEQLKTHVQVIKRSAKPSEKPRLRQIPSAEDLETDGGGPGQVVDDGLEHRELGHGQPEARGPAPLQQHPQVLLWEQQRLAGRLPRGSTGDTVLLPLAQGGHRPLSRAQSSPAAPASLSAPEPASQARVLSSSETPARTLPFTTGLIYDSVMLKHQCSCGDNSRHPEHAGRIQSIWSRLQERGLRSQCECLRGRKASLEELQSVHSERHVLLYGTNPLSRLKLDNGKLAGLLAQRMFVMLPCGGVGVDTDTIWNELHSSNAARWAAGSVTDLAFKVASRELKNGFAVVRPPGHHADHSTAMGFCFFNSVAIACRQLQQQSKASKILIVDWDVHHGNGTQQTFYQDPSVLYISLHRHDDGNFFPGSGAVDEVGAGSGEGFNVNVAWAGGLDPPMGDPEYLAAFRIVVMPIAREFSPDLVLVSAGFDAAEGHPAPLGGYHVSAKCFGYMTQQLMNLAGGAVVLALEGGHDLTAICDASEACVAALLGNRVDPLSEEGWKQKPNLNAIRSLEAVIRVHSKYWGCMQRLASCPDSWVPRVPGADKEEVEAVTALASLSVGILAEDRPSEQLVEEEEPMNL

[18] = molecular target: Histone deacetylase 2 (Homo sapiens, UniProt Q92769)
Histone deacetylase 2, sequence (Q92769 whole entry): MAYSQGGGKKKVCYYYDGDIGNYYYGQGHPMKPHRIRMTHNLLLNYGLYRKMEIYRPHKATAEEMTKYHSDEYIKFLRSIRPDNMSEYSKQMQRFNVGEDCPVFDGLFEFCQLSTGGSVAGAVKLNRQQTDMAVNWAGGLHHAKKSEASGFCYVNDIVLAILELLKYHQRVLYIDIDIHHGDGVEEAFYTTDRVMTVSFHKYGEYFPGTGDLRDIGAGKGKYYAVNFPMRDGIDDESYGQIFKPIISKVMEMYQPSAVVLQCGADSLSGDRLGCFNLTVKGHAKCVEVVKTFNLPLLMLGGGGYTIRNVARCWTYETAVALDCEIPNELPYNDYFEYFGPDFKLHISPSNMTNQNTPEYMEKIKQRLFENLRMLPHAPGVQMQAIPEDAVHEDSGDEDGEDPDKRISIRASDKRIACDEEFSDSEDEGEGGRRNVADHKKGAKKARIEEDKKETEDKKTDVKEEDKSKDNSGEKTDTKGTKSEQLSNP

IC50 [3]: > 10 µM
IC50 [4]: 12.8 µM
IC50 [5]: > 10 µM
SMILES: COc1cc(OC)c2c(=O)[nH]c(-c3cc(C)c(OCCO)c(C)c3)nc2c1 [APABETALONE]
Activity [1]: inactive
inhibition [2]: Active

inhibition [6]: Active
inhibition [7]: inactive
inhibition [8]: Active
inhibition [9]: inactive
inhibition [10]: inactive
inhibition [11]: inactive
IC50 [12]: 0.85 µM
IC50 [4]: 1.33 µM
SMILES: Cc1cc(-c2nc3sc4c(c3c(=O)[nH]2)CCN(C)C4)cc(C)c1O
Activity [13]: Active

SMILES: O=C(CCCCCCC(=O)Nc1ccccc1)NO
Activity [1]: inactive
Activity [14]: Active
Activity [15]: Active

IC50 [12]: > 10 µM
IC50 [16]: 0.391 µM
IC50 [3]: 15.2 µM
IC50 [17]: > 10 µM
IC50 [18]: 0.352 µM
IC50 [4]: 28.3 µM
IC50 [5]: 15.2 µM
SMILES: Cc1noc(C)c1-c1nc2sc3c(c2c(=O)[nH]1)CCN(CC(=O)Nc1ccccc1N)C3
